HIV Env fusion: inhibitors of HIV Env-mediated cell fusion | HeLa-JRFL Env/CEM21 cell fusion, luciferase | inhibition, % at 12.3 µM | actives 1.1% (n = 360,000) | AID 651610;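 active = mean replicate inhibition score of at least 50 and every replicate individually at or above 50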;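 note: 0% = plate neutral controls and 100% = maraviroc near 300 nM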
FN deposit inh: fibronectin deposition inhibition | AH1F fibroblasts, Alexa488-fibronectin deposition fluorescence, overnight | inhibition, % at 12.6 µM | actives 0.086% (n = 350,000);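 active = mean inhibition across replicates of 30% or more, regardless of how many single replicates reach that level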;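 note: positive control wells lacked labelled fibronectin entirely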
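Assay system: AH1F fibroblasts assembling fluorescent fibronectin matrix; Amount: 10000 AH1F cells per well; Buffer or medium: DMEM, 2% serum; Probe or stimulus: Alexa488-fibronectin, 24 nM final in well; Doses: single compound dose, delivered by pin transfer; Incubation: 1 h adhesion, overnight exposure; Measured by: fluorescence 485/525 nm; Read-out: fibronectin deposition inhibition.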
Ecoli rRNA inh: inhibits bacterial ribosomal RNA function over humanized ribosomes | actives 1.6% (n = 350,000) | GFP signal change (wild-type ribosome), % (no concentration beside the values) | E. coli WT GFP vs humanized-ribosome RFP mutants, fluorescence, 24 h; stronger effect = lower value; DMSO median 0, no signal -100 | AID 720706;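 active = significant combined selectivity score with lowered wild-type GFP, culture density cut under 30%, mutant RFP and density less affected; inactive = any of these conditions unmet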
PvdQ inh: P. aeruginosa PvdQ acylase inhibition. purified PvdQ acylase, fluorescence plate reader. inhibition, % at 10 µM. actives 0.063% (n = 340,000). AID 488965; in the data active = inhibition above about 30%, passing the limit was not always enough;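 note: 0% = vehicle neutral wells and 100% = reference inhibitor wells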
ERp5 block: ERp5 (human) disulfide isomerase inhibition; AID 651711; ERp5 insulin aggregation, absorbance 650 nm, 90 min; Q15084; actives 0.05% (n = 350,000); inhibition, % at 9.99 µM;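 active = mean replicate inhibition above about 25%, with every replicate also reaching it, limit read from the data, passing the limit was not always enough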
Target sequence (Q15084 whole entry, looked up): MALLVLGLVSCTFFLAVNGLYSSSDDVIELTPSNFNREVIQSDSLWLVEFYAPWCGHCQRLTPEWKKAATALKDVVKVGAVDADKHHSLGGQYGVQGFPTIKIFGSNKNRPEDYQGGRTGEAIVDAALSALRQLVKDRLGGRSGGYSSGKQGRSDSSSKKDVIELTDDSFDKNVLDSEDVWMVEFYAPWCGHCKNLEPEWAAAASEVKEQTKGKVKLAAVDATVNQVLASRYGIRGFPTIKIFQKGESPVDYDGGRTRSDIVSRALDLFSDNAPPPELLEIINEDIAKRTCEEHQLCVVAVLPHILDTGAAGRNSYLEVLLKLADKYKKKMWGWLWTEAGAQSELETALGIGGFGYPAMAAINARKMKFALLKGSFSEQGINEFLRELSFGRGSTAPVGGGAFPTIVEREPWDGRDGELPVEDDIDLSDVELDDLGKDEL
PDI inh: inhibitors of human protein disulfide isomerase; actives 0.052% (n = 350,000); inhibition, % at 10 µM; PDI insulin aggregation turbidity, A650, 90 min; AID 588391;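 active = mean inhibition across replicates of 30% or more, whatever share of single replicates reach that level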
* marks the source's active call; other numbers are inactive results; nt = no result shown; ! = repeats disagree; [ ] = dose if it differs, or a comment. Hits are enriched below; roughly 2.2% of the tested compounds scored in any of these assays.

SMILES | HIV Env fusion | FN deposit inh | Ecoli rRNA inh | PvdQ inh | ERp5 block | PDI inh
COc1ccccc1C1CC(c2ccc(Br)cc2)=NN1C(=O)c1cccnc1 (configuration not stated) | nt | -1 | nt | -4 | nt | -3
COc1ccc(CCC(=O)NNC(=O)c2ccc(F)cc2)cc1 | 5 | -1 | 10 | -13 | 0 | -7
Cc1onc(-c2ccccc2)c1NC(=O)Nc1ccc(OC(F)F)cc1 | 2 | -8 | -22* | nt | -4 | 2
c1ccc(N=Nc2ccc3cccccc2-3)cc1 | -56 | -15 | -20* | -19 | 0 | -4
Cn1nc(C(F)(F)F)c(-c2ccc(Br)cc2)c1NC(=O)c1ccco1 | -15 | -4 | -32* | -8 | -4 | 1
O=C(NCCc1ccccc1)c1ccc(S(=O)(=O)N2CCCCC2)cc1 | -10 | 5 | 4 | nt | 3 | -6
O=C(NC(=S)Nc1cccc(NC(=O)c2ccccc2)c1)c1cccc([N+](=O)[O-])c1 | nt | 3 | nt | -2 | nt | 32*
CN(C)c1ccc2c(c1)[C@@H]1C[C@@H](CC(=O)NCc3ccc(-c4ccccc4)cc3)O[C@@H](CO)[C@@H]1O2 | nt | -43 | -11 | nt | -8 | nt
CCOc1ccc(-n2c(=S)sc3c(=O)[nH]c(SCC(=O)N4CCC(C)CC4)nc32)cc1 | 4 | -1 | -25* | 4 | -8 | -1
CCc1ccccc1NC(=O)c1ccc(OCc2c(C)noc2C)cc1 | 13 | 5 | -20* | -13 | 1 | -3
O=C(CN1CCCCC1)Nc1nc(-c2ccc(F)c(F)c2)cs1 | -17 | 1 | 5 | -7 | -2 | -3
COC(=O)c1cc2c(c3c4cc(OC)ccc4n(S(=O)(=O)c4ccccc4)c13)C(=O)N(C)C2 | 65* | -1 | -9 | nt | 3 | nt
COCc1cc(/C=N\NC(=O)COc2ccccc2)ccc1OC | -7 | 6 | -27* | -5 | 2 | -3
Cc1cc(C)c(NC(=O)CN2C(=O)NC3(CCCCC3)C2=O)c(C)c1 | nt | nt | 4 | -12 | 5 | -2
c1ccc(COn2nnc3ccccc32)c(COn2nnc3ccccc32)c1 | nt | nt | -43* | -9 | -2 | 3
Cc1cc(Cl)c(S(=O)(=O)N2CCSCC2)cc1OCC(=O)NC1CCCCC1 | 93* | nt | nt | -19 | nt | 9
Cc1cccc(N(Cc2cc(=O)[nH]c3ccccc23)C(=O)CCl)c1 | 82* | -7 | 7 | -5 | 1 | 2
Cc1ccccc1/C=C/C(=O)c1ccc([N+](=O)[O-])o1 | -295 | 42* | -55 | nt | -1 | nt
Cc1noc(C)c1NC(=O)N(C)C[C@H]1Oc2c(NS(=O)(=O)c3cn(C)cn3)cccc2C(=O)N([C@@H](C)CO)C[C@H]1C | nt | -10 | 7 | nt | -4 | nt
O=C(Nc1ccccc1)N1CC(=O)N2[C@H](CO)[C@H](c3ccc(C#CC4CCCC4)cc3)[C@@H]2C1 | nt | -7 | -15 | nt | 5 | nt
Cc1cc(O)c(C(C)C)cc1C1(c2cc(C(C)C)c(O)cc2C)OC(=O)c2ccccc21 | 68* | 2 | 1 | -11 | 0 | 5
NCCNC(=O)c1c(NC(=O)c2ccccc2)sc2c1CCCC2 | -12 | 0 | -22* | -16 | -14 | 2
O=C(NCc1nc2ccccc2[nH]1)C1=C[C@H](C2CC2)C[C@H](OCc2ccc(CO)cc2)O1 | 2[16.7 µM] | 7 | 7 | -6 | -7 | 1
O=C(c1cccc(Cl)c1)N1CCC(=O)N(C(COCc2ccccc2)Cc2ccccc2)CC1 (configuration not stated) | 33 | 1 | -30 | -3 | -3 | 10
CCOC(=O)c1ccc(NC(=O)c2c(NC(=O)CCC(=O)O)sc3c2CCCCC3)cc1 | 7 | nt | -3 | -8 | 2 | 1
SMILES | HIV Env fusion | FN deposit inh | Ecoli rRNA inh | PvdQ inh | ERp5 block | PDI inh
CN1c2ccc(-c3cccc(C#N)c3)cc2[C@@H]2[C@@H](CCN2S(=O)(=O)c2ccccc2)[C@H]1CO | nt | 8 | -7 | nt | -1 | nt
CCN(CC)C(=O)CSc1nc2c(sc(=S)n2-c2ccc(C)cc2C)c(=O)[nH]1 | 6 | -3 | -27* | -3 | 1 | -18
CCOc1ccccc1CNS(=O)(=O)c1cc(-c2cc(C)no2)ccc1OC | 5 | 5 | 0 | -6 | 2 | 3
CCNC(=O)C[C@@H]1CC[C@H]2[C@H](COc3ccc(NC(=O)c4ccc(F)cc4)cc3C(=O)N2C)O1 | 6[16.7 µM] | 3 | 1 | nt | -10 | nt
Cc1ccccc1-c1cc(C(=O)Nc2sc(C(=O)OC(C)C)c(C)c2C#N)c2ccccc2n1 | 63* | 0 | nt | 10 | nt | 2
N#C[C@@H]1[C@H](c2ccc(-c3cccc(F)c3)cc2)[C@H](CO)N1C(=O)c1cccnc1 | 66*[16.7 µM] | -13 | 4 | nt | -5 | nt
COCC(=O)N(C)C[C@@H]1Oc2ncc(-c3ccc(F)cc3)cc2C(=O)N([C@H](C)CO)C[C@H]1C | 6[16.7 µM] | nt | 4 | nt | 8 | nt
CCC(CC)COC(=O)C1=C(C)NC(=O)NC1c1cccc([N+](=O)[O-])c1 (configuration not stated) | 62* | -3 | -7 | -11 | -1 | -3
C[C@H]1CN([C@@H](C)CO)S(=O)(=O)c2ccc(C#CCN(C)C)cc2O[C@H]1CN(C)Cc1ccc(F)cc1 | 14[16.7 µM] | -8 | -7 | nt | 0 | nt
COc1ccc(NC(=O)C2CCCN(c3c4c(nc5ncnn35)CCC4)C2)cc1OC (configuration not stated) | 3 | nt | nt | -14 | nt | -3
O=C(C[C@@H]1C/C=C\C[C@@H](Cc2ccc(F)cc2)C(=O)OC[C@H]2CCCN2C1=O)N[C@H](CO)Cc1ccccc1 | 2 | 3 | -18* | 5 | 2 | 12
O=C(c1cc(COc2cccc3cnccc23)on1)N1CCCC(CCCO)C1 (configuration not stated) | 57* | 16 | -12 | -23 | 3 | 7
COc1ccc(Cl)cc1NC(=O)CSc1nc(Nc2ccccc2)nc(N2CCOCC2)n1 | 47 | 31* | 0 | -27 | 3 | 0
CNC[C@@H]1Oc2ccc(NS(C)(=O)=O)cc2CC(=O)N(C)C[C@@H]1C | nt | -5 | 3 | nt | nt | nt
O=C(C[C@@H]1CC[C@H]2[C@@H](COC[C@H](O)CN2Cc2ccc3c(c2)OCO3)O1)N1CCOCC1 | nt | -1 | -1 | nt | -5 | nt
CO[C@@H]1CN(C)C(=O)c2cc(NS(=O)(=O)CC(F)(F)F)ccc2OC[C@H](C)N(C(=O)c2ccc3c(c2)OCO3)C[C@H]1C | nt | -3 | 1 | nt | -2 | nt
O=C(Nc1ccc(F)cc1)N1C[C@@H]2[C@H](c3ccccc31)[C@@H](CO)N2C(=O)c1ccccn1 | nt | nt | 0 | nt | nt | nt
CCOC(=O)N1CCN(CC(=O)Nc2c(C(=O)OC)[nH]c3cccc(Cl)c23)CC1 | nt | nt | -15* | 9 | -4 | 3
COc1ccc(CN(C)C[C@H]2OCCCC[C@H](C)Oc3ccc(NC(=O)Nc4c(C)noc4C)cc3C(=O)N([C@@H](C)CO)C[C@@H]2C)cc1 | -28[16.7 µM] | nt | -1 | nt | -9 | nt
CC(C)CNC(=O)c1ccccc1SCC(=O)NC12CC3CC(CC(C3)C1)C2 | 64* | 0 | nt | -9 | nt | 0

High-throughput results deposited in PubChem by Broad Institute.
